Compound activity as filed in PubChem.
Sampled rows, rich in hits. Any-hit rate of the full collection: about 3.6%.
PolyA inh = yeast polyadenylation inhibition | S. cerevisiae SKY197-pL101 polyadenylation reporter, beta-gal luminescence; efflux-impaired pdr1/pdr3 knockout yeast; score 100 = 6 SD above DMSO | activity score, % at 12 µM | 300,000 compounds, 0.02% hits | AID 1875;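 active means lowest replicate activity score at least 50, where 100 means six control SD above control mean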;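 further: yeast exposed to compound for 9 h at 30 °C; higher score means more reporter readthrough which indicates perturbed polyadenylation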
STAT3 act = activators of IL-6 induced STAT3 signaling | U3A cells, IL-6 STAT3-luciferase reporter, luminescence; 100% = signal with IL-6 EC80 alone | activation (% of control), % at 5.6 µM | 190,000 compounds, 0.91% hits | AID 871;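 active means activation above the screen-wide mean of compound activation plus 3 SD, cut at about 130% in these data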;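 further: 0% = background luminescence of wells with medium and substrate only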
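Material: STAT3-luciferase reporter U3A cells. Controls: IL-6-treated wells, 100% activation. Read-out: % activation versus median of IL-6-stimulated wells. Probe or stimulus: IL-6 stimulus at 33 ng/mL final. Timing: compound 1 h, then IL-6 6 h at 37 °C. Signal: reporter luminescence signal.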
Hsp70 act = Hsp70 transcriptional activation, primary screen | 200,000 compounds, 0.04% hits | activation, % at 10 µM | HeLa Hsp70 promoter luciferase reporter, luminescence; scaled: vehicle 0, proteasome-inhibitor control 100% | AID 1203;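 active means activation above the mean across all tested compounds plus 3 SD, cutoff set per campaign, cut at about 5.5% in these data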;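 further: 100% = MG132 at 30 µM as the positive control and 0% = DMSO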
HSF1 inhib = HSF1 inhibition; activity change, negative = inhibition, % at 7.5 µM (by protocol); AID 2098; 300,000 compounds, 0.77% hits; NIH3T3-HGL HSE-luciferase, MG132-induced, luminescence 8 h; active compounds read low;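 active means more than half of replicate wells show activity change below -50%, luminescence cut by over half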;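 further: luciferase reports HSF-1 transcriptional activity via heat shock element; 0% = median of DMSO wells and -100% = zero luminescence signal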
PERK inh = human PERK inhibition, primary cell-based screen. Q9NZJ5. CHO PERK-DD fusion, SEAP luminescence translation reporter. inhibition, % at 5.6 µM. 220,000 compounds, 0.17% hits. AID 1416;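 active means inhibition above the mean inhibition of all tested compounds plus 3 SD, set separately per screening campaign, cut at about 2.9% in these data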;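 further: PERK kinase domain activated by AP20187 dimerizer at 100 nM; 0% = DMSO with dimerizer and 100% = rapamycin at 8.4 µM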
AHR activator = activators of human aryl hydrocarbon receptor. AHR-responsive luciferase reporter cells, luminescence. activation, % at 5 µM. 320,000 compounds, 2.5% hits. AID 2796; in the data active means activation above about 47%;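 further: 0% = vehicle wells and 100% = reference agonist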
AHR act cf = confirmation of human aryl hydrocarbon receptor activators; shares compounds with AHR activator; human cells, AHR-responsive luciferase reporter, luminescence; activation, % at 9 µM; 2,300 compounds, 87% hits; AID 2845; in the data active means activation above about 49%;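 further: HepG2 hepatoma cells carrying a DRE-driven firefly luciferase reporter; 0% = vehicle wells and 100% = reference agonist wells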
PXR counter = counter-screen for AHR activators: human PXR activators. shares compounds with AHR activator. cell-based PXR reporter, luciferase luminescence. activation, % at 11.6 µM. 2,300 compounds, 88% hits. AID 434939; in the data active means activation above about 11%;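 further: human hepatoma DPX-2 cells expressing full-length human PXR; 0% = DMSO and 100% = reference agonist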
Target sequence (O75469 whole entry, looked up): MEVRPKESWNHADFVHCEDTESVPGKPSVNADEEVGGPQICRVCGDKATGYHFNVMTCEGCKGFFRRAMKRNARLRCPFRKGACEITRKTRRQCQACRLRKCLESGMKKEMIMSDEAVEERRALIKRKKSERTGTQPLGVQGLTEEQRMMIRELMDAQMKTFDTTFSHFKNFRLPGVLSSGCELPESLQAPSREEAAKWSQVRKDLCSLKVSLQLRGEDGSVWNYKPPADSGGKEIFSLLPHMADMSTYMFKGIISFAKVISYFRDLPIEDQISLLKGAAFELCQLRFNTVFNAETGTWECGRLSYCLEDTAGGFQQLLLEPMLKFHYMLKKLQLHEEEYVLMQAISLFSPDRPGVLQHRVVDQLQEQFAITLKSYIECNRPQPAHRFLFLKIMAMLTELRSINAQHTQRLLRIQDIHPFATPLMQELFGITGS
The depositor's hits bear a star.

How did Cc1cc(=O)n2nc(N3CCC(C(=O)NCc4cccc(Cl)c4)CC3)sc2n1 do in these assays?
PolyA inh: -1.0; HSF1 inhib: 0.3; AHR activator: -0.5

How did O=C(N/N=C/c1cc2c(cc1Cl)OCO2)c1ccncc1 do in these assays?
PolyA inh: -7.9; STAT3 act: 96.5; Hsp70 act: -0.3; HSF1 inhib: 9.4; PERK inh: 0.5; AHR activator: 86.8*; AHR act cf: 63.0*; PXR counter: 8.7

What do the screens show for `COc1ccc2nc(C)cc(N/N=C/c3ccc(F)cc3)c2c1`?
PolyA inh: 24.4; HSF1 inhib: 11.9; AHR activator: 79.5*; AHR act cf: 69.4*

What do the screens show for `CCOc1ccc2[nH]c3c(NCCOC)ncnc3c2c1`?
PolyA inh: 13.3; HSF1 inhib: 5.9; AHR activator: 84.8*; AHR act cf: 116.3*; PXR counter: 39.1*

What do the screens show for `CC(=O)c1cccc(NC(=O)c2ccc(Br)o2)c1`?
PolyA inh: -14.9; STAT3 act: 94.3; Hsp70 act: -0.3; HSF1 inhib: 3.7; PERK inh: 1.1; AHR activator: 26.2

What do the screens show for `O=C(CNC(=O)c1cccc([N+](=O)[O-])c1)NC1CCCc2ccccc21` (configuration not stated)?
AHR activator: 7.8

What do the screens show for `CC(NC(=O)CNC(=O)C1CCCCC1)c1ccc(S(N)(=O)=O)cc1` (configuration not stated)?
PolyA inh: -2.5; HSF1 inhib: -1.0; AHR activator: -0.6

How did Cc1nc(-c2ccc(C(F)(F)F)cc2)sc1C(=O)NN do in these assays?
PolyA inh: -25.6; HSF1 inhib: -10.0; PERK inh: -0.2; AHR activator: 86.0*; AHR act cf: 9.6; PXR counter: 14.4*

How did Cc1nc2ccccc2c(C)c1CC(=O)OC(C)C(=O)NC1(C#N)CCCCC1 (configuration not stated) do in these assays?
PolyA inh: -12.0; HSF1 inhib: 0.1; AHR activator: 8.8

Results for COc1cc(C2c3sc(=O)[nH]c3SC3C(=O)N(c4ccc(Br)cc4)C(=O)C32)ccc1O (configuration not stated) ?
PolyA inh: -6.8; HSF1 inhib: 4.6; PERK inh: -0.4; AHR activator: 4.5

Results for Cn1c(SCC(=O)N2CCCCC2)nc2c([nH]c3ccccc32)c1=O ?
PolyA inh: -4.3; STAT3 act: 130.2; Hsp70 act: -0.4; HSF1 inhib: -6.5; PERK inh: -0.3; AHR activator: 45.1

Results for CN(C1CCCCC1)S(=O)(=O)c1ccc(=S)[nH]c1 ?
AHR activator: 1.1

Results for O=C(Nc1ccc(Cl)cc1)[C@@H]1[C@@H]2C(=O)N(c3ccc(Cl)cc3)C(=O)[C@@H]2[C@H]2C=CC=NN21 ?
PolyA inh: -15.1; STAT3 act: 127.1; Hsp70 act: -0.5; HSF1 inhib: -6.1; PERK inh: -1.5; AHR activator: 97.9*; AHR act cf: 62.9*; PXR counter: 13.4*

How did CCOC(=O)c1c(NCc2ccc3c(c2)OCO3)c2ccccc2[nH]c1=O do in these assays?
STAT3 act: 115.9; Hsp70 act: -0.2; PERK inh: 0.0; AHR activator: 109.3*; AHR act cf: 74.5*; PXR counter: 156.0*

What do the screens show for `Cn1c(=O)n(CCc2ccccc2)c(=O)c2c1ncn2Cc1ccccc1`?
PolyA inh: 0.4; STAT3 act: 123.2; Hsp70 act: -0.2; HSF1 inhib: 10.9; PERK inh: -1.0; AHR activator: 80.6*; AHR act cf: 94.5*; PXR counter: 28.1*

How did CC(=O)c1c(C)[nH]c(C(=O)Nc2cc(C)ccc2C)c1C do in these assays?
PolyA inh: 16.9; STAT3 act: 93.3; Hsp70 act: -0.5; HSF1 inhib: -4.1; PERK inh: 0.8; AHR activator: 118.4*; AHR act cf: 92.6*; PXR counter: 37.9*

How did COc1ccccc1CNC(=O)COC(=O)c1cc(=O)[nH]c2ccccc12 do in these assays?
AHR activator: 9.6
